# According to article PMC3186881 (Chemico-biological interactions, 2011):
# Peptide text beside a SMILES is read from it. * marks the point of attachment. Cbz = O=C(OCc1ccccc1)*; CH2F = FC*
# Assays:
# Jurkat cells [1] = assay: Cell viability by trypan blue exclusion; format: cell-based; conditions: for cell viability (trypan blue exclusion): 100 nM
# Jurkat cells [2] = assay: DNA fragmentation; format: cell-based; conditions: 24 h
# Jurkat cells [3] = assay: Intracellular superoxide levels; format: cell-based; conditions: 100 nM; for increase of intracellular superoxide compared to diluent: 16 h; for ROS levels (superoxide and hydrogen peroxide): time course
# In short: (§1)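 Jurkat cells treated at 100 nM over a time course up to 16 h. Stained 30 min in the dark with dihydroethidine (superoxide, FL-3) or CM-H2DCF-DA (hydrogen peroxide, FL-1); flow cytometry, mean fluorescence reported. Compared with DMSO-treated cells by ANOVA and Bonferroni post-test.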
# Jurkat cells [4] = assay: Intracellular hydrogen peroxide levels; format: cell-based; conditions: 100 nM, time course
# In short: as §1
# [5] = target: chymotrypsin-like (CT-L) activity of the proteasome (Homo sapiens, UniProt P28074); assay: Chymotrypsin-like proteasome activity in treated Jurkat cells; format: cell-based; conditions: for CT-L activity over time (recovery or sustained inhibition): 1 h to 16 h
# [6] = target: caspase-like (C-L) activity of the proteasome (Homo sapiens, UniProt P28072); assay: Caspase-like proteasome activity in treated Jurkat cells; format: cell-based; conditions: for inhibition of C-L activity: Jurkat cells, equipotent concentrations (4.5 μM NPI-2078, 1 μM NPI-2104, 25 nM marizomib)
# In short: (§2)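 Jurkat cells dosed 1 h or 12 h at equipotent concentrations chosen from 24 h DNA-fragmentation dose-response. Caspase-like activity read as z-LLE-amc hydrolysis; trypsin-like as […] hydrolysis. Fluorescence at ex 380/em 460 nm (RFU), normalized to DMSO-treated cells as 100%. Mean ± SD of three independent experiments; two-way ANOVA with Bonferroni post-test.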
# [7] = target: trypsin-like (T-L) activity of the proteasome (Homo sapiens, UniProt Q99436); assay: Trypsin-like proteasome activity in treated Jurkat cells; format: cell-based
# In short: as §2
# caspase-8 = assay: Caspase-8 activation by western blot; format: cell-based; conditions: Jurkat cells, 6 h
# In short: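 Jurkat cells treated 6 h at 100 nM. Lysates from 5x10^6 cells; 50 μg protein run on SDS-PAGE, transferred to nitrocellulose, probed with caspase-8 antibody (1:500) detecting pro- and cleaved forms, then secondary (1:5000). Antibodies in 5% milk/TBS, 0.005% Tween; ECL detection. Densitometry given as cleaved:pro-caspase-8 ratio.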
# Jurkat cells [8] = assay: Cell size by forward scatter versus side scatter; format: cell-based; conditions: 100 nM, 24 h
# In short: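 Jurkat cells treated 24 h, then analysed by flow cytometry. Cell size judged on forward- versus side-scatter plots, with a gate set on the DMSO control population to detect size shifts after treatment.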
# [9] = system: β5 protein (chymotryptic-like subunit of the proteasome); assay: β5 subunit protein level by western blot; format: cell-based; conditions: Jurkat cells, 100 nM, 1, 6 and 12 h
# PARP = PARP cleavage by western blot; format: cell-based; conditions: Jurkat cells, 100 nM, 16 h
# In short: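 Jurkat cells exposed to 100 nM for 16 h. Lysates from 5x10^6 cells; 50 μg protein by SDS-PAGE, nitrocellulose transfer, PARP antibody 1:2000, secondary 1:5000, diluted in 5% milk/TBS with 0.005% Tween; ECL detection. Cleaved PARP band quantified by densitometry, normalized to actin.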
# Jurkat cells [10] = assay: Nuclear morphology by Hoechst staining; format: cell-based; conditions: 100 nM, 24 h
# In short: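 Jurkat cells exposed 24 h at 100 nM; 10,000 cells stained with 5 μM Hoechst 33342 for 20 min, cytocentrifuged onto slides and examined by fluorescence microscopy for nuclear shrinkage and fragmentation.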
# proteasomal activities = conditions: leukemia cells; cited from earlier work
# [11] = equipotent concentrations (4.5 μM NPI-2078, 1 μM NPI-2104, 25 nM marizomib), 1 h
# [12] = equipotent concentrations (4.5 μM NPI-2078, 1 μM NPI-2104, 25 nM marizomib), 12 h
# [13] = equipotent concentrations (4.5 μM NPI-2078, 1 μM NPI-2104, 25 nM marizomib)
structure (smiles),measurement,setting,value
"CC(=O)N[C@@H](CS)C(=O)O [NAC, N-acetyl cysteine, reference compound]",toxicity as single agent,Jurkat cells [1]; 24 mM,did not have toxic effects
same,effect of antioxidant pretreatment on viability loss by LG analogs,"Jurkat cells [1]; 24 mM NAC before 100 nM analogs, 24 h",offered protection
same,effect of antioxidant pretreatment on DNA fragmentation induced by LG analogs,Jurkat cells [2]; 24 mM NAC before 100 nM analogs,attenuated
CC12OC(=O)C1(C(O)C1C=CCCC1)NC(=O)C2CCBr (stereo not drawn) [NPI-2053],increase of intracellular superoxide compared to diluent,Jurkat cells [3],over 7 fold
same,hydrogen peroxide levels compared to diluent,Jurkat cells [4],steadily increased
CC12OC(=O)C1(C(O)C1CCCCC1)NC(=O)C2CCCl (stereo not drawn) [NPI-2056],CT-L activity over time (recovery or sustained inhibition),[5]; 100 nM,partial recovery
same,cell viability (trypan blue exclusion),Jurkat cells [1]; 24 h,more viable cells
same,DNA fragmentation,Jurkat cells [2]; 100 nM,less DNA fragmentation
same,increase of intracellular superoxide compared to diluent,Jurkat cells [3],over 7 fold
same,hydrogen peroxide levels compared to diluent,Jurkat cells [4],steadily increased
CC12OC(=O)C1(C(O)C1C=CCCC1)NC(=O)C2CCI (stereo not drawn) [NPI-2070],increase of intracellular superoxide compared to diluent,Jurkat cells [3],over 7 fold
same,hydrogen peroxide levels compared to diluent,Jurkat cells [4],steadily increased
CC12OC(=O)C1(C(O)C1C=CCCC1)NC(=O)C2CCN=[N+]=[N-] (stereo not drawn) [NPI-2078],"CT-L activity, % of control",[5]; [11],10%
same,inhibition of CT-L activity,[5]; [12],70%
same,inhibition of C-L activity,[6]; 1 h,≥ 95%
same,inhibition of C-L activity,[6]; 12 h,> 65%
same,inhibition of T-L activity,[7]; [12],~5%
same,cell viability (trypan blue exclusion),Jurkat cells [1]; 24 h,did not affect viability
same,caspase-8 activation (cleavage of pro-caspase-8),caspase-8; [13],caspase-8 activation occurred
same,ROS levels (superoxide and hydrogen peroxide),Jurkat cells [3],weak
same,change in cell size compared to control population,Jurkat cells [8],did not show a large change in cell size
same,level of β5 protein,[9],Neither inhibitor decreased levels of β5 protein
CC12OC(=O)C1(C(O)C1C=CCCC1)NC(=O)C2CCSC#N (stereo not drawn) [NPI-2104],inhibition of CT-L activity,"[5]; 100 nM, 1 h",about 90%
same,CT-L activity over time (recovery or sustained inhibition),[5]; 100 nM,recovered
same,"CT-L activity, % of control","[5]; 100 nM, 12 h",64.5%
same,"CT-L activity, % of control","[5]; equipotent concentration (1 μM NPI-2104), 12 h",28.6%
same,"CT-L activity, % of control",[5]; [11],10%
same,inhibition of CT-L activity,[5]; [12],70%
same,inhibition of C-L activity,[6]; 1 h,≥ 95%
same,inhibition of C-L activity,[6]; 12 h,> 65%
same,inhibition of T-L activity,"[7]; equipotent concentrations (1 μM NPI-2104, 25 nM marizomib), 1 h",11%
same,inhibition of T-L activity,[7]; [12],> 30%
same,cell viability (trypan blue exclusion),Jurkat cells [1]; 24 h,did not affect viability
same,caspase-8 activation (cleavage of pro-caspase-8),caspase-8; 100 nM,weakly activated
same,caspase-8 activation (cleavage of pro-caspase-8),caspase-8; [13],caspase-8 activation occurred
same,ROS levels (superoxide and hydrogen peroxide),Jurkat cells [3],weak
Cc1ccc(S(=O)(=O)OCCC2C(=O)NC3(C(O)C4C=CCCC4)C(=O)OC23C)cc1 (stereo not drawn) [NPI-2151],increase of intracellular superoxide compared to diluent,Jurkat cells [3],over 7 fold
same,hydrogen peroxide levels compared to diluent,Jurkat cells [4],steadily increased
"C[C@@]12OC(=O)[C@]1([C@@H](O)[C@@H]1C=CCCC1)NC(=O)[C@@H]2CCCl [marizomib, Marizomib, reference compound]",inhibition of CT-L activity,[5]; [12],sustained
same,inhibition of C-L activity,[6]; 12 h,sustained
same,inhibition at 0.025 µM,"[6]; Jurkat, read-out: inhibition of C-L activity",88%
same,caspase-8 activation (cleavage of pro-caspase-8),caspase-8; [13],caspase-8 activation occurred
same,PARP cleavage,PARP,PARP cleavage occurred
same,nuclear morphology (Hoechst staining),Jurkat cells [10],shrinkage and fragmentation of the DNA
same,change in cell size compared to control population,Jurkat cells [8],altered cell size
same,level of β5 protein,[9],Neither inhibitor decreased levels of β5 protein
same,profile of inhibition of proteasome activities,proteasomal activities,"blocking the CT-L and C-L activities potently, while T-L activity is inhibited to a lesser extent"
CC[C@H](C)[C@H](NC(=O)OCc1ccccc1)C(=O)N[C@@H](CCC(=O)OC)C(=O)N[C@H](C(=O)N[C@@H](CC(=O)OC)C(=O)CF)[C@@H](C)O [z-IETD-fmk] (Cbz-IE(OMe)TD(OMe)-CH2F),effect of caspase-8 inhibitor pretreatment on analog-induced DNA fragmentation,Jurkat cells [2]; 25 μM z-IETD-fmk 30 min before 100 nM analogs,prevented
